Data as given in ChEMBL document CHEMBL1147383, “Use of alkenylresorcinols from Ononis speciosa as synthetic precursors of compounds with potential biological activity” (J Nat Prod, 1993).
Active and inactive are the calls of the source. No cut-off for these calls is given here.

Experiments:
[1] = test system: Saccharomyces cerevisiae; assay: Antifungal activity against Saccharomyces cerevisiae S1 after 18 hrs by disk diffusion assay; assay type: functional, organism-based
Summary of the method: (§1)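 Yeast strains were grown in YEPG at 28°. Plates were seeded with 0.1 ml of 8-h-old cultures. 6-mm paper disks were impregnated with 100 or 200 µg. Diffusion ran 1 h at 4°, followed by incubation. Zone of growth inhibition (diameter, mm) was recorded 18 h after incubation.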

[2] = test system: Salmonella; assay: Antibacterial activity against Salmonella after 18 hrs by disk diffusion assay; assay type: functional, organism-based
Summary of the method: (§2)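 Gram-negative strains were grown in brain-heart agar and incubated at 37°. BHA plates were inoculated with 0.1 ml of 8-h cultures. 6-mm paper disks carried 100 or 200 µg of compound. Plates stood 1 h at 4° to allow diffusion before incubation. The inhibition halo diameter (mm) was measured after 18 h.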

[3] = test system: Staphylococcus aureus; assay: Antibacterial activity against Staphylococcus aureus ATCC 8 at 200 ug/disk after 18 hrs by disk diffusion assay; assay type: functional; conditions: for zone of inhibition at 200 µg/disc: ATCC 8, 18 h, read-out: Diameter of inhibition zone
Summary of the method: (§3)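 Disk diffusion. Gram-positive strains were grown in brain-heart agar and incubated at 28°. BHA plates were seeded with 0.1 ml of 8-h cultures. 6-mm paper disks were loaded with 100 or 200 µg of compound. Plates were held at 4° for 1 h for diffusion, then incubated. Growth-inhibition halo diameter (mm) was read at 18 h.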

[4] = test system: Escherichia coli; assay: Antibacterial activity against Escherichia coli U9 after 18 hrs by disk diffusion assay; assay type: functional, organism-based; summary of the method: as §2
[5] = test system: Niallia circulans; assay: Antibacterial activity against Bacillus circulans at 100 ug/disk after 18 hrs by disk diffusion assay; assay type: functional; conditions: for zone of inhibition at 100 µg/disc: read-out: Diameter of inhibition zone; summary of the method: as §3
[6] = test system: Niallia circulans; assay: Antibacterial activity against Bacillus circulans at 200 ug/disk after 18 hrs by disk diffusion assay; assay type: functional; conditions: read-out: Diameter of inhibition zone; summary of the method: as §3
[7] = test system: Saccharomyces cerevisiae; assay: Antifungal activity against Saccharomyces cerevisiae K-2 after 18 hrs by disk diffusion assay; assay type: functional, organism-based; summary of the method: as §1
[8] = test system: Proteus; assay: Antibacterial activity against Proteus after 18 hrs by disk diffusion assay; assay type: functional, organism-based; summary of the method: as §2
[9] = test system: Bacillus licheniformis; assay: Antibacterial activity against Bacillus licheniformis CECT20 at 100 ug/disk after 18 hrs by disk diffusion assay; assay type: functional; conditions: read-out: Diameter of inhibition zone; summary of the method: as §3
[10] = test system: Bacillus subtilis; assay: Antibacterial activity against Bacillus subtilis CECT 397 at 200 ug/disk after 18 hrs by disk diffusion assay; assay type: functional; summary of the method: as §3
[11] = test system: Priestia megaterium; assay: Antibacterial activity against Bacillus megaterium at 200 ug/disk after 18 hrs by disk diffusion assay; assay type: functional; summary of the method: as §3
[12] = test system: Botrytis cinerea; assay: Antifungal activity against Botrytis cinerea CECT 2850 after 18 hrs by disk diffusion assay; assay type: functional, organism-based
Summary of the method: (§4)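 Botrytis strains were grown on potato agar at 28°. Plates were inoculated with 0.1 ml of 8-h cultures. 6-mm paper disks were impregnated with 100 or 200 µg. Plates were held 1 h at 4° for diffusion, then incubated. Growth-inhibition halo diameter (mm) was read 18 h after incubation.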

[13] = test system: Saccharomyces cerevisiae; assay: Antifungal activity against Saccharomyces cerevisiae X-3 after 18 hrs by disk diffusion assay; assay type: functional, organism-based; summary of the method: as §1
[14] = test system: Pseudomonas fluorescens; assay: Antibacterial activity against Pseudomonas fluorescens N5 after 18 hrs by disk diffusion assay; assay type: functional, organism-based; summary of the method: as §2
[15] = test system: Fusarium fujikuroi; assay: Antifungal activity against Gibberella fujikuroi IMI 58289 after 18 hrs by disk diffusion assay; assay type: functional, organism-based
Summary of the method: (§5)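 Filamentous fungi were grown on Sabouraud agar with chloramphenicol at 28°. Plates were inoculated with 0.1 ml of 8-h cultures. 6-mm disks bearing 100 or 200 µg were applied. Plates were kept at 4° for 1 h, then incubated. Inhibition halo diameter (mm) was read at 18 h.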

[16] = test system: Pseudomonas reptilivorous; assay: Antibacterial activity against Pseudomonas reptilovora after 18 hrs by disk diffusion assay; assay type: functional, organism-based; summary of the method: as §2
[17] = test system: Aspergillus niger; assay: Antifungal activity against Aspergillus niger ATCC 9142 after 18 hrs by disk diffusion assay; assay type: functional, organism-based; summary of the method: as §5
[18] = test system: Bacillus licheniformis; assay: Antibacterial activity against Bacillus licheniformis CECT20 at 200 ug/disk after 18 hrs by disk diffusion assay; assay type: functional; conditions: read-out: Diameter of inhibition zone; summary of the method: as §3
[19] = test system: Enterococcus faecalis; assay: Antibacterial activity against Enterococcus faecalis S-86 at 100 ug/disk after 18 hrs by disk diffusion assay; assay type: functional; conditions: read-out: Diameter of inhibition zone; summary of the method: as §3
[20] = test system: Bacillus subtilis; assay: Antibacterial activity against Bacillus subtilis CECT 397 at 100 ug/disk after 18 hrs by disk diffusion assay; assay type: functional; summary of the method: as §3
[21] = test system: Enterococcus faecalis; assay: Antibacterial activity against Enterococcus faecalis S-86 at 200 ug/disk after 18 hrs by disk diffusion assay; assay type: functional; conditions: read-out: Diameter of inhibition zone; summary of the method: as §3
[22] = test system: Priestia megaterium; assay: Antibacterial activity against Bacillus megaterium at 100 ug/disk after 18 hrs by disk diffusion assay; assay type: functional; summary of the method: as §3
[23] = test system: Alcaligenes faecalis; assay: Antibacterial activity against Alcaligenes faecalis after 18 hrs by disk diffusion assay; assay type: functional, organism-based; summary of the method: as §2
[24] = test system: Micrococcus luteus; assay: Antibacterial activity against Micrococcus lysodeikticus at 200 ug/disk after 18 hrs by disk diffusion assay; assay type: functional; conditions: read-out: Diameter of inhibition zone; summary of the method: as §3
[25] = test system: Botrytis cinerea; assay: Antifungal activity against Botrytis cinerea CECT 2100 after 18 hrs by disk diffusion assay; assay type: functional, organism-based; summary of the method: as §4
[26] = read-out: Diameter of inhibition zone

| Structure (SMILES) | Activity [1] | Activity [2] | Activity [4] | zone of inhibition at 100 µg/disc [5] | zone of inhibition at 200 µg/disc [6] | Activity [7] | Activity [8] | zone of inhibition at 100 µg/disc [9] | Activity [12] | Activity [13] | Activity [14] | Activity [15] | Activity [16] | Activity [17] | zone of inhibition at 200 µg/disc [18] | zone of inhibition at 100 µg/disc [19] | zone of inhibition at 200 µg/disc [21] | Activity [23] | zone of inhibition at 200 µg/disc [24] | Activity [25] | further results |
| --- | --- | --- | --- | --- | --- | --- | --- | --- | --- | --- | --- | --- | --- | --- | --- | --- | --- | --- | --- | --- | --- |
| CCCCC[C@H](/C=C\CCCCCCCc1cc(O)cc(O)c1)OC(C)=O | inactive | inactive | inactive | 7 mm | 7 mm | inactive | inactive | 7 mm | inactive | inactive | inactive | inactive | inactive | inactive | 9 mm | 7 mm | 6 mm | inactive | 7 mm | inactive | Activity [3]: inactive; Activity [10]: inactive; Activity [11]: inactive; Activity [20]: inactive; Activity [22]: inactive |
| CCCCCC/C=C\CCCCCCCc1cc(O)cc(O)c1C(=O)O | inactive | inactive | inactive |  | 7 mm | inactive | inactive | 15 mm | inactive | inactive | inactive | inactive | inactive | inactive | 15 mm | 16 mm | 30 mm | inactive | 7 mm | inactive | zone of inhibition at 200 µg/disc [3]: 7 mm; Activity [5]: inactive; Activity [10]: inactive; Activity [11]: inactive; Activity [20]: inactive; Activity [22]: inactive |
| CCCCC[C@H](/C=C\CCCCCCCc1cc(O)cc(O)c1C(=O)O)OC(C)=O | inactive | inactive | inactive | 8 mm | 9 mm | inactive | inactive | 18 mm | inactive | inactive | inactive | inactive | inactive | inactive | 22 mm | 13 mm | 15 mm | inactive | 13 mm | inactive | zone of inhibition at 200 µg/disc [3]: 7 mm; zone of inhibition at 200 µg/disc [10, 26]: 8 mm; zone of inhibition at 200 µg/disc [11, 26]: 7 mm; zone of inhibition at 100 µg/disc [20, 26]: 7 mm; zone of inhibition at 100 µg/disc [22, 26]: 7 mm |
